Rows were chosen to be rich in hits. Some 3.7% of all compounds tested hit in one or more screens of this group.
KCNQ1 act – potentiators or activators of KCNQ1 channel, primary screen, cell-based, thallium flux, high-throughput; 310,000 compounds, 0.35% hits; Potassium voltage-gated channel subfamily KQT member 1 (Homo sapiens), P51787; AID 2648, 2010; B-score at 10 µM; CHO-K1 KCNQ1, thallium flux FluxOR fluorescence; stronger effect = higher value;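 active = fluorescence ratio B-score, a plate-corrected score, at least three library SD, with initial intensity B-score within 5 SD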
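Schedule – 37 °C overnight plating, 90-min dark dye load, 20-min compound pretreatment · System – stable KCNQ1 CHO-K1 line · Probe or stimulus – thallium- and potassium-containing depolarizing buffer · Measured by – kinetic FluxOR fluorescence, 10 s baseline plus 110 s post-stimulus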
KCNK9 inh – KCNK9 potassium channel inhibitors, primary screen, HEK293 cells, thallium flux; FluxOR thallium flux fluorescence; stronger effect = lower value; Potassium channel subfamily K member 9 (Homo sapiens), Q9NPC2; 310,000 compounds, 1.2% hits; B-score at 10 µM;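 active = ratio B-score over 3 SD below the library mean, with starting fluorescence within 5 SD of its mean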;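 also: negative B-score means less thallium flux so channel inhibition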
Target sequence (Q9NPC2 whole entry, looked up): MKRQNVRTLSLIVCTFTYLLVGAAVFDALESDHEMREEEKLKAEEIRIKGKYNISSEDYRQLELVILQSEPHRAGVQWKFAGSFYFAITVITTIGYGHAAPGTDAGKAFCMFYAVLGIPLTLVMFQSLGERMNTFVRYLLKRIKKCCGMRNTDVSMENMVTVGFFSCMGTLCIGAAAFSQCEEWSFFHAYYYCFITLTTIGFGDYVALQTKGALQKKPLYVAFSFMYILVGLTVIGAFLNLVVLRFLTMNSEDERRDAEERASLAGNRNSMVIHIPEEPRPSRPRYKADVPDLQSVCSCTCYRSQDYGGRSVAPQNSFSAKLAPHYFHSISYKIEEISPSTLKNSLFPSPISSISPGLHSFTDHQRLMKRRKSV
KCNQ1 block – inhibitors of human KCNQ1 channel, primary screen, cell-based, thallium flux, high-throughput | Potassium voltage-gated channel subfamily KQT member 1 (Homo sapiens), P51787 | CHO-K1 KCNQ1, FluxOR thallium flux fluorescence; stronger effect = higher value | B-score at 10 µM | 310,000 compounds, 1.3% hits;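 active = compounds whose thallium flux B-score, printed positive for inhibition, exceeds three library SD while starting fluorescence stays within three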;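 also: channel opened by potassium depolarization with thallium stimulus after 20 min compound exposure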
Kir21 inh – inhibitors of mouse Kir2.1 inward-rectifier potassium channel. AID 1672, 2009. Inward rectifier potassium channel 2 (Mus musculus), P35561. 310,000 compounds, 0.85% hits. B-score at 10 µM. HEK293-Kir2.1, FluxOR thallium flux fluorescence; stronger effect = lower value;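 active = fluorescence ratio B-score at or below minus 3 SD of library scores, with starting-brightness B-score within 2 SD, cut at about -4.2 in these data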;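 also: channel flux triggered by added potassium and thallium sulfate stimulus; B-score of peak minus minimum fluorescence over baseline after thallium stimulus; more negative B-score means stronger Kir2.1 block with less thallium influx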
KCNK3 block – human KCNK3 channel inhibitors, primary screen, CHO cells, FluxOR thallium flux, B-score; 340,000 compounds, 0.84% hits; AID 602410, 2012; FluxOR fluorescence; stronger effect = lower value; B-score at 10 µM;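 active = B-score under library mean minus 4 SD, starting fluorescence ratio at most library mean plus 5 SD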;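 also: more negative B-score means stronger inhibition of thallium flux through KCNK3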
hERG rescue – hERG rescue from dofetilide block, primary screen, cell-based, CHO-hERG, FluxOR thallium flux, dofetilide IC70 | dofetilide IC70 present | activation (rescue from dofetilide block), less the hit threshold, % at 10 µM | 310,000 compounds, 0.51% hits;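 active = activation above the mean of controls blocked by dofetilide plus 5 SD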;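 also: thallium influx through hERG after potassium depolarization seen as dye fluorescence rise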
KCNK9 block conf – KCNK9 potassium channel inhibitors, confirmation, HEK293 cells, thallium flux, duplicate | shares compounds with KCNK9 inh | FluxOR thallium flux fluorescence | inhibition, % at 10 µM | 4,900 compounds, 43% hits | AID 492992, 2010;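 active = thallium signal inhibited by more than 5 SD of the compound-free buffer control wells, on both duplicate plates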;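 also: 0% = assay buffer control wells without compound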
Kir2-1 spec – mouse Kir2.1 channel inhibition, confirmation, selectivity assay for KCNK9 modulator project, cell-based, HEK293, thallium flux; shares compounds with KCNK9 inh; Kir2.1 cells, FluxOR thallium flux fluorescence; inhibition, % at 10 µM; 4,900 compounds, 4% hits; AID 492993, 2010;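 active = thallium signal drop more than 5 SD beyond the mean of the no-compound control wells, seen in both duplicate plates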;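 also: signal is fluorescence rise after thallium addition divided by baseline fluorescence; plate controls were assay buffer only for no effect and full block by chlorpromazine control for full effect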
HEK293 Tl ctr – thallium flux in non-induced HEK293 cells, confirmation, counter-screen for KCNK9 inhibitor project, cell-based, second counter screen, non-induced KCNK9-HEK293 | shares compounds with KCNK9 inh | FluxOR thallium flux | inhibition, % at 10 µM | 4,900 compounds, 40% hits | AID 492997, 2010;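 active = thallium signal drop beyond 5 SD of the untreated control mean, on both duplicate plates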;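 also: plate controls were buffer only IC0 wells for no effect and SID17386958 at its maximal inhibitory level for full effect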
KCNK3 confirm – retest of human KCNK3 channel inhibitors, confirmation, CHO cells, FluxOR thallium flux, triplicate | FluxOR fluorescence; 0% buffer, 100% carvedilol maximal block | AID 651638, 2012 | 2,400 compounds, 99% hits | shares compounds with KCNK3 block | ratio percent of control, % at 10 µM;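 active = ratio percent of control, averaged over triplicates, above buffer control mean plus 5 SD, cut at about 64% in these data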;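 also: ratio is the fluorescence rise from min to max over baseline after thallium stimulus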
KCNK3 noninduced – thallium flux inhibition in non-induced cells, primary screen, counter-screen for KCNK3 inhibitor project, cell-based, non-induced KCNK3 line, FluxOR thallium, triplicate; shares compounds with KCNK3 block; non-induced KCNK3 parental cells; stronger effect = lower value; thallium flux ratio (lower = more inhibition) at 10 µM; 2,400 compounds, 40% hits;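 active = thallium flux ratio, averaged over three wells, more than 5 SD below the buffer control mean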;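 also: host cells are CHO cells without KCNK3 induction; ratio is peak minus trough fluorescence over baseline then normalized to buffer controls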
Starred values were filed as active, the others as inactive; i = inactive; . = not tested or not shown.

SMILES	KCNQ1 act	KCNK9 inh	KCNQ1 block	Kir21 inh	KCNK3 block	hERG rescue	KCNK9 block conf	Kir2-1 spec	HEK293 Tl ctr	KCNK3 confirm	KCNK3 noninduced
COc1cccc(N2CCN(c3ccc(S(=O)(=O)N4CCCC4)cc3)CC2)c1	.	.	.	.	i	.	.	.	.	.	.
CCN1CCN(C(=O)c2ccc3c(c2)c(C)c(C)n3Cc2ccccc2)CC1	i	i	i	-0.92	i	-11	.	.	.	.	.
Cc1ccc(O)c(-c2cc(C(=O)NCc3ccncc3)[nH]n2)c1	i	-11*	i	0.62	-9.2*	-4	55%*	i	30%*	107*	i
COC(=O)c1cc2sccc2n1Cc1nc(-c2cccc(Cl)c2)oc1C	i	-8.5*	i	1.5	-8.7*	-1	28%*	i	30%*	93*	i
CNc1cc(CSC)nc(SCc2ccc(Cl)cc2Cl)n1	i	-12*	i	-0.66	-9.2*	-4	56%*	i	50%*	142*	0.15*
O=C1C(=O)c2c(C(=O)c3ccccc3)coc2-c2ccccc21	i	-15*	7*	2.2	i	-33	60%*	i	38%*	.	.
Cc1c(C(=O)Nc2ccc(-c3nnc4n3CCCCC4)cc2)oc2c1ccc1ccccc12	i	-12*	i	1.8	i	-8	i	i	30%*	.	.
Cc1cccc(-c2ocnc2C(=O)Nc2ccccc2NC(=O)c2ccccn2)c1	i	-11*	i	0.69	-9.7*	-9	36%*	i	29%*	109*	0.16*
CCCCCCCCCC[n+]1cccc2c3ccccc3ccc21	i	-15*	i	-9.1*	i	-19	73%*	i	36%*	72*	i
O/N=C(\c1ccc(Cl)cc1Cl)c1ncc(C(F)(F)F)cc1Cl	i	-13*	i	-1.2	-9.8*	-11	62%*	i	44%*	97*	0.14*
CCCCCOc1ccc(Br)cc1/C(C)=N/NC1=NCCN1	i	-11*	i	-14*	-11*	-22	41%*	66%*	i	105*	0.13*
N=c1n(CC(=O)c2cccc([N+](=O)[O-])c2)c2ccccc2n1Cc1ccccc1	i	i	i	0.33	i	-18	.	.	.	.	.
O=C(Cn1c(=O)n(Cc2ccco2)c(=O)c2ccccc21)Nc1cccc(Cl)c1	i	i	i	2.2	-14*	-3	.	.	.	98*	i
CSc1ccc(C(=O)C2CCCN(C(=O)c3cc(C)n(C)n3)C2)cc1 (stereo unspecified)	i	i	i	-0.22	i	-6	i	i	i	.	.
c1ccc(N2CCN(c3ncnc4sc5c(c34)CCC5)CC2)cc1	i	-15*	i	-0.27	i	-6	46%*	i	44%*	119*	0.15*
COC(=O)CSc1nc(SCc2ccccc2Cl)nc2c1CCCC2	i	i	i	0.13	i	-4	i	i	i	.	.
Cn1cccc1-c1nc2ccc(NC(=O)c3cccs3)cc2[nH]1	i	-10*	i	-0.84	-12*	-22	46%*	i	i	141*	0.13*
c1ccc(Cc2nnc(N3CCCCC3)c3ccccc23)cc1	i	i	i	-2.3	i	-4	i	i	i	.	.
CC(=O)N1c2ccc(S(=O)(=O)N3CCCCC3)cc2CC1C(=O)NCc1ccc(N(C)C)cc1 (stereo unspecified)	i	i	i	1.6	i	-4	.	.	.	.	.
C#CCOc1ccccc1/C=N/NC(=O)c1ccccc1OCc1ccccc1	i	-9.6*	i	0.07	i	-15	30%*	i	41%*	.	.
Fc1ccc(N2CCN(C(c3cccs3)c3nnnn3CCc3ccccc3)CC2)cc1 (stereo unspecified)	i	-13*	i	1.1	-12*	-5	68%*	i	32%*	126*	0.15*
CCc1ccc2[nH]c(=O)c(CN(Cc3ccc4c(c3)OCO4)Cc3nnnn3C3CCCC3)cc2c1	i	i	i	-0.83	-8.7*	-4	.	.	.	128*	0.13*
COc1cnc(SC)nc1Nc1ccc(C#N)cc1	i	i	i	-0.61	i	-5	.	.	.	.	.
CC(C)CN(CC(C)C)C(=O)c1cccc(S(=O)(=O)N2CCc3ccccc32)c1	i	-8.8*	i	-0.03	-9.7*	-3	40%*	i	37%*	111*	i
Cc1cccn2cc(-c3cccc(NC(=O)c4cccs4)c3)nc12	i	-10*	i	0.72	-12*	-25	40%*	i	i	121*	i
Cc1cccc(OCCNC(=O)c2cccc(Oc3ccc(C(F)(F)F)cc3[N+](=O)[O-])c2)c1	i	i	i	0.3	i	-9	i	i	i	.	.
Cc1cccc(C(=O)NCCC(=O)N2CCc3ccccc3C2)c1	.	.	.	.	i	.	.	.	.	.	.
Cc1ccc(C(c2ccc(C)o2)c2cccc([N+](=O)[O-])c2O)o1	i	-11*	i	-1.5	-9.8*	-18	26%*	i	i	114*	0.15*

Bioassay records deposited in PubChem by Johns Hopkins Ion Channel Center.
